How the values were obtained:
[1] = target: T1, Potassium channel subfamily K member 2 (Homo sapiens) (UniProt O95069); experiment: Agonist activity at human TREK1 expressed in HEK293 cells assessed as increase in K+ current at 100 uM measured at +60 mV by whole-cell patch clamp method relative to control; type: cell-based
T1 sequence (whole entry): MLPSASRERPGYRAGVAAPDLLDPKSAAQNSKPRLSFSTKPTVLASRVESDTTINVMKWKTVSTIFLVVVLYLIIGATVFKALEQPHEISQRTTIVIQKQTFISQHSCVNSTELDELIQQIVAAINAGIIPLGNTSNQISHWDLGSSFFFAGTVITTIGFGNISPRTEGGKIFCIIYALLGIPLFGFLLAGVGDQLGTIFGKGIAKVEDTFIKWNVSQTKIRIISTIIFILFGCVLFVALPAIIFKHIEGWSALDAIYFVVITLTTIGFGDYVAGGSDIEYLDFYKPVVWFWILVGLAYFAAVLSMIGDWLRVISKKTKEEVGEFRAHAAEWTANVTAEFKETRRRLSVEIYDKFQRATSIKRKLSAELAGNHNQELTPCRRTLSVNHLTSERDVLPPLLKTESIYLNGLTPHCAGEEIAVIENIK
Summary of the method: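 Human TREK-1 (kcnk2) in pIRES2-eGFP was stably expressed in HEK-293 cells under G418 selection, and cells were used 4–48 h after plating. Bath (mM): 140 NaCl, 10 TEA-Cl, 5 KCl, 3 MgCl2, 1 CaCl2, 10 HEPES, pH 7.4. Pipette (mM): 155 KCl, 3 MgCl2, 5 EGTA, 10 HEPES, pH 7.2. Holding was −80 mV, with a step to −100 mV then a 400 ms ramp to +60 mV every 5 s. Read-out was the ratio Imax/I0 taken from I/V curves. Stocks were 20 mM in DMSO.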

Mus musculus [2] = experiment: Antinociceptive activity in CD1 mouse assessed as inhibition of acetic acid-induced writhes at 10 mg/kg, sc pretreated for 15 mins followed by acetic acid challenge measured within 20 mins relative to control; type: functional
Summary of the method: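 Male CD1 mice (20-25 g), n=8 per group, dosed at 10 mg/kg s.c. or with vehicle (5% Tween 80 in 0.9% saline). Dosing was 15 min before i.p. 0.6% acetic acid (10 mL/kg). Abdominal writhes were counted for 20 min. Effect = (mean control writhes − mean test writhes)/mean control writhes ×100.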

Liver [3] = experiment: Drug level in rat liver microsomes treated with at 40 mM (E)-ethyl 2-cyano-3-(1H-indol-2-yl)acrylate measured after 24 hrs by HPLC analysis; type: ADME, microsome; details: 40000 µM
Summary of the method: (§1)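 Incubation mix: rat liver microsomes (20 mg/mL stock), phosphate buffer pH 7.4 and NADPH (40 mM stock). Drug was added from a 40 mM DMSO stock. Samples were vortexed and incubated at 37 °C with stirring.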

[4] = target: T1, Potassium channel subfamily K member 2 (Homo sapiens); experiment: Agonist activity at human TREK1 expressed in xenopus oocytes assessed as increase in K+ current at 20 uM measured at 0 mV by double microelectrode method relative to control; type: cell-based
Mus musculus [5] = experiment: In vivo activation of TREK1 in C57Bl/6J mouse assessed as increase in thermal-stimulus induced paw withdrawal latency at 60 mg/kg, sc measured after 45 mins by hot plate method relative to control; type: functional
Summary of the method: (§2)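 TREK-1−/− and wild-type C57Bl/6J littermates came from heterozygous crosses, n=7. Dose was 60 mg/kg s.c. The 52 °C hotplate measured paw-lick latency, 30 s cut-off, with baseline from two stable pre-dose latencies.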

Mus musculus [6] = experiment: Antinociceptive activity in wild-type C57Bl/6J mouse assessed as increase in thermal-stimulus induced paw withdrawal latency at 60 mg/kg, sc measured after 45 mins by hot plate method relative to control; type: functional; summary of the method: as §2
Mus musculus [7] = experiment: Antinociceptive activity in CD1 mouse assessed as increase in thermal-stimulus induced paw withdrawal latency at 60 mg/kg, sc measured after 30 mins by hot plate method relative to control; type: functional
Summary of the method: (§3)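 Male CD1 mice (20-25 g), n=8 per group, given 60 mg/kg s.c. After 5 min acclimatization on a plate at room temperature, mice were placed on a 52 °C hotplate. Latency to forepaw or hindpaw licking or hindpaw flicking was recorded, with a 30 s cut-off. Latency was taken after two consecutive stable baselines, then 30 and 45 min post-dose. Effect = (postdrug − predrug latency)/predrug latency ×100.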

Mus musculus [8] = experiment: In vivo activation of TREK1 in C57Bl/6J mouse assessed as increase in thermal-stimulus induced paw withdrawal latency at 60 mg/kg, sc measured after 30 mins by hot plate method relative to control; type: functional; summary of the method: as §2
[9] = target: Potassium channel subfamily K member 9 (Homo sapiens) (UniProt Q9NPC2); experiment: Agonist activity at TASK3 (unknown origin) expressed in HEK293 cells assessed as increase in K+ current at 100 uM measured at +60 mV by whole-cell patch clamp method relative to control; type: cell-based
Mus musculus [10] = experiment: Antinociceptive activity in CD1 mouse assessed as increase in thermal-stimulus induced paw withdrawal latency at 60 mg/kg, sc measured after 45 mins by hot plate method relative to control; type: functional; summary of the method: as §3
Mus musculus [11] = experiment: Antinociceptive activity in TREK1 deficient C57Bl/6J mouse assessed as increase in thermal-stimulus induced paw withdrawal latency at 60 mg/kg, sc measured after 30 mins by hot plate method relative to control; type: functional; summary of the method: as §2
Mus musculus [12] = experiment: Antinociceptive activity in wild-type C57Bl/6J mouse assessed as increase in thermal-stimulus induced paw withdrawal latency at 60 mg/kg, sc measured after 30 mins by hot plate method relative to control; type: functional; summary of the method: as §2
[13] = target: T2, Potassium channel subfamily K member 4 (Homo sapiens) (UniProt Q9NYG8); experiment: Agonist activity at TRAAK (unknown origin) expressed in HEK293 cells assessed as increase in K+ current at 100 uM measured at +60 mV by whole-cell patch clamp method relative to control; type: cell-based
T2 sequence (whole entry): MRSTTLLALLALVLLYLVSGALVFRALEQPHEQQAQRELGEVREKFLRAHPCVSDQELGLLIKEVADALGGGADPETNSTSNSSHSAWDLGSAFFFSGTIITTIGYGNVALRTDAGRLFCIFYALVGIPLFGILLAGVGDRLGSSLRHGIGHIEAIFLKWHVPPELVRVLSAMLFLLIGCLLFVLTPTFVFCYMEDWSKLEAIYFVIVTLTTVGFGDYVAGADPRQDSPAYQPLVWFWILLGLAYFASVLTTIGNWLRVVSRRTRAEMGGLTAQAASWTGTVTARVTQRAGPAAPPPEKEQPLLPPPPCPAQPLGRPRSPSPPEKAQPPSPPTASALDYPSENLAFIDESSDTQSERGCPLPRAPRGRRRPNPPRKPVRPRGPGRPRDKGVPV

Mus musculus [14] = experiment: Antinociceptive activity in TREK1 deficient C57Bl/6J mouse assessed as increase in thermal-stimulus induced paw withdrawal latency at 60 mg/kg, sc measured after 45 mins by hot plate method relative to control; type: functional; summary of the method: as §2
[15] = target: T3, Potassium channel subfamily K member 10 (Homo sapiens) (UniProt P57789); experiment: Agonist activity at TREK-2 (unknown origin) expressed in HEK293 cells assessed as increase in K+ current at 100 uM measured at +60 mV by whole-cell patch clamp method relative to control; type: cell-based
T3 sequence (whole entry): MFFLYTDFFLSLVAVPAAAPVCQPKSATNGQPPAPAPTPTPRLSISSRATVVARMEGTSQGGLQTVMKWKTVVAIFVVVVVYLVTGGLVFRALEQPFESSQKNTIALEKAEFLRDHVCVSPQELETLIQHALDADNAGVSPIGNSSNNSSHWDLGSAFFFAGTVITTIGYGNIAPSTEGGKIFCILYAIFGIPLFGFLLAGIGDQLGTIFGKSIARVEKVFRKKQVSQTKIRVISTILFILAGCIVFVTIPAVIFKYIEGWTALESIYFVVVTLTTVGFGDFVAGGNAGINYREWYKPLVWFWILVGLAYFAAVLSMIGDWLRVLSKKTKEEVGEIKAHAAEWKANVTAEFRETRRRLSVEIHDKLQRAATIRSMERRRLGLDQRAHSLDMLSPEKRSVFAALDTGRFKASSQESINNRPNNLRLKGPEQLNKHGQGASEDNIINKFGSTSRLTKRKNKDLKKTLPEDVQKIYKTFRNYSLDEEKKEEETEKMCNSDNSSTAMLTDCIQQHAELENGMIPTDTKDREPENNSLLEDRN

Liver [16] = experiment: Drug level in rat liver microsomes treated with at 40 mM (E)-ethyl 2-cyano-3-(furan-3-yl)acrylate measured after 24 hrs by HPLC analysis; type: ADME, microsome; details: 40000 µM; summary of the method: as §1

Potassium channel subfamily K member 9 (Homo sapiens), sequence (Q9NPC2 whole entry): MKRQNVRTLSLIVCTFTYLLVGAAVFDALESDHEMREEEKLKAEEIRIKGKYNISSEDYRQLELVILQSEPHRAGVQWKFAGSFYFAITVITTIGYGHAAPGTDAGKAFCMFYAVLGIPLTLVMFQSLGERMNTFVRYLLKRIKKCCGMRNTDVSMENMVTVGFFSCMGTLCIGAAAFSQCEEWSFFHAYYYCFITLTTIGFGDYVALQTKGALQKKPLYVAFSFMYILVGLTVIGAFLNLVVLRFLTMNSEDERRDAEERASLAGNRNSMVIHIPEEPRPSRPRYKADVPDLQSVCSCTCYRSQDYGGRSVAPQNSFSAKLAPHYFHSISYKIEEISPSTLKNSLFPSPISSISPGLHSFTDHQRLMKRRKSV

Row | Compound | fold change (FC) [1] | inhibition in vivo at 10 mg/kg (Mus musculus [2]) [%] | Drug metabolism (Liver [3]) | fold change (FC) [4] | Activity (Mus musculus [5]) [%] | Activity (Mus musculus [6]) [%] | Activity (Mus musculus [7]) [%] | Activity (Mus musculus [8]) [%] | fold change (FC) [9] | Activity (Mus musculus [10]) [%] | Activity (Mus musculus [11]) [%] | Activity (Mus musculus [12]) [%] | fold change (FC) [13] | Activity (Mus musculus [14]) [%] | fold change (FC) [15] | Drug metabolism (Liver [16])
1 | N#C/C(=C\c1cc2ccccc2[nH]1)C(=O)O | 1.18 | 25.8 | Metabolite_Detected | 2.44 |  |  |  |  |  |  |  |  |  |  |  | 
2 | N#C/C(=C\c1ccoc1)C(=O)O | 4.53 | 30.7 |  | 1.43 | 19 | 93.5 | 56.4 | 36.6 | 1 | 119.5 | 78.1 | 121.2 | 1.1 | 75.4 | 1.8 | Metabolite_Detected

Reference: ChEMBL document CHEMBL3992520, “Development of the First Two-Pore Domain Potassium Channel TWIK-Related K+ Channel 1-Selective Agonist Possessing in Vivo Antinociceptive Activity” (J Med Chem, 2017)
